Dyrk1A ADPGlo – blocks rat Dyrk1A kinase activity; Q63470; ADP-Glo luminescence, NFATc1 peptide; inhibition, % at 12.5 µM; 310,000 compounds, 0.43% hits; AID 504441; in the data active = inhibition above about 50%;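 also: plate controls were vehicle with enzyme for no effect and no enzyme for full effect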
CAL PDZ FP-1 – blocks peptide binding to the human CAL PDZ domain | Q9HD26 | purified CAL PDZ, TMR-peptide fluorescence polarization, 1 h | inhibition, % at 24.9 µM | 300,000 compounds, 0.92% hits;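 active = mean inhibition of at least 30% with at least half of replicates also reaching 30%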;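 also: 0% = DMSO neutral control and 100% = excess unlabeled competitor peptide PRC23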
CAL PDZ FP-2 – human CAL PDZ-peptide interaction inhibition | purified CAL PDZ, TMR-peptide fluorescence polarization, 1 h | inhibition, % at 20 µM | 330,000 compounds, 0.02% hits | AID 504414;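 active = highest replicate inhibition of at least 40%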;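 also: plate controls were DMSO neutral control wells for no effect and unlabeled competitor peptide control wells for full effect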
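Control set: unlabelled peptide and DMSO controls / Material: purified CerCALP PDZ construct / Timing: 1 h incubation at room temperature before polarization reading / Doses: 20 µM, one dose / Detection: fluorescence polarization (mP)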
ARNT TACC3 PPI – disruptors of human ARNT/TACC3 interaction | Q9Y6A5 | AlphaScreen His-ARNT PAS-B/GST-TACC3 binding, luminescence; TACC3 fragment carries E629A point mutation | inhibition, % at 9.99 µM | 390,000 compounds, 0.66% hits;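 active = mean inhibition of replicates at least 50% and at least half of replicates each reaching 50%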;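 also: 0% = complete ARNT plus TACC3 wells and 100% = ARNT alone without TACC3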
ARNT Alpha ctr – counter-screen for ARNT/TACC3 inhibitors: AlphaScreen artifacts; shares compounds with ARNT TACC3 PPI; His-ARNT PASB-GST AlphaScreen artifact counter-screen, luminescence; AC50, µM (highest dose often 68 µM), for inactives: at the top dose activity change, negative = signal decrease; 1,200 compounds, 50% hits; AID 651705;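 active = every separate test run was called active for a drop in luminescence, with AC50 within twice the top valid dose, actives reach about 71 µM in these data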
An asterisk follows results filed as active; . = not tested or not shown; + = active, no number; [ ] = remark or other dose. Rows were chosen to be rich in hits. Some 1.4% of all compounds tested hit in one or more screens of this group.

SMILES	Dyrk1A ADPGlo	CAL PDZ FP-1	CAL PDZ FP-2	ARNT TACC3 PPI	ARNT Alpha ctr
Oc1c(CN2CCOCC2)cc(COCc2ccccc2)c2cccnc12	-5.3	-4.7	-1.8	56.4*	3.95µM*
CC(C)NC(=O)N(C)C[C@H]1OCCCC[C@H](C)Oc2ccc(NC(=O)Cc3ccccc3)cc2C(=O)N([C@H](C)CO)C[C@H]1C	.	.	.	105.7*	-2.9%[42 µM]
Cc1noc(C)c1C(=O)N(C)C[C@@H]1OCc2ccccc2-c2c(n(C)c3ccccc23)C(=O)N([C@@H](C)CO)C[C@@H]1C	.	.	.	-0.6	.
C[C@H]1CN([C@@H](C)CO)C(=O)c2cc(NC(=O)Nc3cccc4ccccc34)ccc2O[C@@H]1CN(C)C(=O)Nc1ccc(C(F)(F)F)cc1	.	.	.	+	-30.6%[42 µM]
Cc1[nH]n(-c2ccccc2)c(=O)c1C(c1ccc(O)c([N+](=O)[O-])c1)c1c(C)[nH]n(-c2ccccc2)c1=O	8.1	-1.1	1.4	10.3*	-9.1%
COc1cccc(/C=N/NC(=O)c2ccc3nc[nH]c3c2)c1O	-5.7	-14.9	-1.9	63.4*	-19.6%
C[C@H]1CN([C@@H](C)CO)C(=O)c2cccc(NS(C)(=O)=O)c2O[C@H]1CN(C)C(=O)Nc1ccc(F)cc1	.	.	.	-4.9	.
COc1ccc(CN2C[C@@H](O)COC[C@H]3O[C@H](CC(=O)NCCN4CCCC4)CC[C@@H]32)cc1	.	.	.	6.7	.
CC(=O)N1CCc2[nH]c3ccc(C)cc3c2C1	7.0	-3.2	-0.5	35.9*	-1.4%
Cc1ccc(N=Nc2c(N)[nH]n3c(=O)cc(-c4ccccc4)nc23)cc1	8.5	-1.9	0.7	0.5	.
CCC(C)c1c(N)n(S(=O)(=O)c2ccc(C)cc2)oc1=O (configuration not stated)	-6.7	-6.0	0.4	61.1*	34.8µM*
Oc1c(C(c2ccccc2Cl)N2CCCC2)ccc2cccnc12 (configuration not stated)	-5.6	-6.3	-3.0	74.3*	8.37µM*
COc1ccc(CN2C[C@H](O)COC[C@@H]3O[C@H](CC(=O)N4CCc5ccccc5C4)CC[C@H]32)cc1	.	.	.	21.5	.
CC(=O)N(C)C[C@@H]1Oc2cc(C#CC3CCCC3)ccc2S(=O)(=O)N([C@H](C)CO)C[C@@H]1C	.	.	.	2.0	.
CCN(CC)S(=O)(=O)c1cccc(C(=O)N/N=C/c2ccc(O)c(O)c2O)c1	2.7	-3.2	-6.3	58.8*	19.4µM*
C[C@@H]1CN([C@H](C)CO)C(=O)c2cc(NC(=O)Cc3ccccc3)ccc2O[C@@H](C)CCCCO[C@H]1CN(C)S(=O)(=O)c1ccc(F)cc1	.	.	.	1.2	.
COc1ccc(-n2c(-c3ccc(Cl)cc3)c[n+]3c2CCc2ccccc2-3)cc1	2.8	3.0	-0.2	0.3	.
C[C@@H]1CN([C@@H](C)CO)C(=O)c2cc(C3=CCCCC3)cnc2O[C@@H]1CN(C)Cc1ccccn1	.	.	.	2.6	.
C[C@@H]1CCCCO[C@@H](CN(C)S(=O)(=O)c2ccc(F)cc2)[C@H](C)CN([C@H](C)CO)C(=O)c2cc(NC(=O)Nc3ccc(F)cc3)ccc2O1	.	.	.	-9.9	.
COc1ccc(C(=O)NNC(=O)Cc2coc3cc(OC)ccc23)cc1	.	-0.3	-1.5	57.5*	-6.8%
O=C(O)CSc1c(O)c2ccccc2[nH]c1=O	2.9	1.7	-1.0	60.3*	-9.6%
Cc1ccnc2c1ccc1ccccc12	3.4	-3.7	-0.3	-8.8	.
COc1ccc(CNC(=O)CSc2cccc3cccnc23)cc1	.	7.3	-0.3	-3.0	.
O=C(NCC1CC1)[C@@H]1[C@@H](CO)[C@@H]2Cn3c(ccc(-c4ccccc4)c3=O)[C@@H]2N1Cc1cocn1	.	.	.	-3.8	.
O=C(COC(=O)c1ccc(O)cc1O)Nc1nnc(-c2ccccc2)o1	0.2	-4.3	-3.6	60.4*	47µM*
SMILES	Dyrk1A ADPGlo	CAL PDZ FP-1	CAL PDZ FP-2	ARNT TACC3 PPI	ARNT Alpha ctr
COC(=O)c1sc(N)c(C(=O)OC)c1Cn1ncc(Cl)c(Cl)c1=O	5.3	4.3	0.9	51.9*	-10.3%
CC(C)(C)c1ccc(CNc2nc(-c3ccccn3)nnc2-c2ccccc2)cc1	.	.	.	.	3.73µM*
Cc1ccc(-n2c(-c3ccc(Br)cc3)c[n+]3c2CCc2ccc4cccnc4c2-3)cc1	-4.2	-3.0	-7.4	58.8*	-11.1%
O=C(CC1CC1)N[C@@H]1CC[C@@H](CCNS(=O)(=O)c2ccc(Cl)cc2)O[C@H]1CO	.	.	.	-8.9	.
Cc1noc(C)c1NC(=O)Nc1ccc2c(c1)C(=O)N([C@H](C)CO)C[C@H](C)[C@H](CN(C)C(=O)Nc1ccccc1)OCCCC[C@@H](C)O2	.	.	.	-6.7	.
CNc1ncnc(Sc2nc(N)nc3nc[nH]c23)c1[N+](=O)[O-]	6.6	-1.0	-0.7	-2.2	.

Compound activity (PubChem BioAssay)
